Data from ChEMBL document CHEMBL1165943, “Design and synthesis of new anticancer pyrimidines with multiple-kinase inhibitory effect” (Bioorg Med Chem, 2010).

How the values were obtained:
PC-3 [1] = assay: Cytotoxicity against human PC3 cells assessed as cell growth at 10 uM after 48 hrs by sulforhodamine B assay; format: functional; settings: PC-3, 48 h, read-out: Activity
CCRF-CEM [2] = assay: Cytotoxicity against human CCRF-CEM cells assessed as cell growth at 0.001 uM after 48 hrs by sulforhodamine B assay; format: functional; settings: read-out: Activity
SK-MEL-28 [3] = assay: Cytotoxicity against human SK-MEL-28 cells assessed as cell growth at 10 uM after 48 hrs by sulforhodamine B assay; format: functional; settings: SK-MEL-28, 48 h, read-out: Activity
NCI-H23 = assay: Cytotoxicity against human NCI-H23 cells assessed as cell growth at 100 nM after 48 hrs by sulforhodamine B assay; format: functional; settings: NCI-H23, 48 h, read-out: Activity
CCRF-CEM [4] = assay: Growth inhibition of human CCRF-CEM cells after 48 hrs by sulforhodamine B assay; format: functional
Procedure, shortened: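 Five-dose SRB assay. Cells in RPMI 1640 with 5% FBS and 2 mM L-glutamine were seeded at 5,000–40,000 cells/well, with a TCA-fixed time-zero plate (Tz) taken at 24 h. Compound stocks were in DMSO, serially diluted 10-fold or ½-log to five concentrations, and incubated 48 h at 37 °C. Plates were stained with SRB and read at 515 nm. IC₅₀ was taken where [(Ti−Tz)/(C−Tz)]×100 = 50.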

HCC 2998 = assay: Cytotoxicity against human HCC2998 cells assessed as cell growth at 0.001 uM after 48 hrs by sulforhodamine B assay; format: functional; settings: HCC 2998, 48 h, read-out: Activity
A549 = assay: Cytotoxicity against human A549 cells assessed as cell growth at 0.001 uM after 48 hrs by sulforhodamine B assay; format: functional; settings: A549, 48 h, read-out: Activity
RXF 393 [5] = assay: Cytotoxicity against human RXF393 cells assessed as cell growth at 1 uM after 48 hrs by sulforhodamine B assay; format: functional; settings: RXF 393, 48 h, read-out: Activity
CCRF-CEM [6] = assay: Cytotoxicity against human CCRF-CEM cells assessed as cell growth at 100 nM after 48 hrs by sulforhodamine B assay; format: functional; settings: read-out: Activity
PC-3 [7] = assay: Cytotoxicity against human PC3 cells assessed as cell growth at 0.001 uM after 48 hrs by sulforhodamine B assay; format: functional; settings: PC-3, 48 h, read-out: Activity
CCRF-CEM [8] = assay: Cytotoxicity against human CCRF-CEM cells assessed as cell growth at 0.01 uM after 48 hrs by sulforhodamine B assay; format: functional; settings: read-out: Activity
RXF 393 [9] = assay: Cytotoxicity against human RXF393 cells assessed as cell growth at 10 uM after 48 hrs by sulforhodamine B assay; format: functional; settings: RXF 393, 48 h, read-out: Activity
[10] = Cytotoxicity against human RPMI8266 cells assessed as cell growth at 100 nM after 48 hrs by sulforhodamine B assay; format: functional; settings: read-out: Activity
CCRF-CEM [11] = assay: Cytotoxicity against human CCRF-CEM cells assessed as cell growth at 1 uM after 48 hrs by sulforhodamine B assay; format: functional; settings: read-out: Activity
SK-MEL-28 [12] = assay: Cytotoxicity against human SK-MEL-28 cells assessed as cell growth at 100 nM after 48 hrs by sulforhodamine B assay; format: functional; settings: SK-MEL-28, 48 h, read-out: Activity
SR [13] = assay: Cytotoxicity against human SR cells assessed as cell growth at 100 nM after 48 hrs by sulforhodamine B assay; format: functional; settings: read-out: Activity
HOP-62 = assay: Cytotoxicity against human HOP62 cells assessed as cell growth at 0.001 uM after 48 hrs by sulforhodamine B assay; format: functional; settings: HOP-62, 48 h, read-out: Activity
NCI-H226 [14] = assay: Cytotoxicity against human NCI-H226 cells assessed as cell growth at 100 nM after 48 hrs by sulforhodamine B assay; format: functional; settings: NCI-H226, 48 h, read-out: Activity
SR [15] = assay: Growth inhibition of human SR cells after 48 hrs by sulforhodamine B assay; format: functional
Procedure, shortened: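 Cells grown in RPMI 1640 with 5% FBS and 2 mM L-glutamine, seeded at 5,000–40,000 cells/well according to doubling time. After 24 h, time-zero plates are TCA-fixed. Five concentrations (10-fold or ½log dilutions, DMSO stocks) are applied for 48 h at 37 °C, 5% CO₂. Cells are TCA-fixed, SRB-stained and read at 515 nm. IC₅₀ is taken from [(Ti−Tz)/(C−Tz)]×100 = 50.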

RXF 393 [16] = assay: Cytotoxicity against human RXF393 cells assessed as cell growth at 100 nM after 48 hrs by sulforhodamine B assay; format: functional; settings: RXF 393, 48 h, read-out: Activity
HOP-92 [17] = assay: Cytotoxicity against human HOP92 cells assessed as cell growth at 10 uM after 48 hrs by sulforhodamine B assay; format: functional; settings: HOP-92, 48 h, read-out: Activity
NCI-H226 [18] = assay: Cytotoxicity against human NCI-H226 cells assessed as cell growth at 10 uM after 48 hrs by sulforhodamine B assay; format: functional; settings: NCI-H226, 48 h, read-out: Activity
HOP-92 [19] = assay: Cytotoxicity against human HOP92 cells assessed as cell growth at 0.01 uM after 48 hrs by sulforhodamine B assay; format: functional; settings: HOP-92, 48 h, read-out: Activity
HOP-92 [20] = assay: Cytotoxicity against human HOP92 cells assessed as cell growth at 100 nM after 48 hrs by sulforhodamine B assay; format: functional; settings: HOP-92, 48 h, read-out: Activity
[21] = molecular target: Tyrosine-protein kinase Lyn (Homo sapiens) (UniProt P07948); assay: Inhibition of LYN at 10 uM by HotSpot assay
[22] = molecular target: Insulin-like growth factor 1 receptor (Homo sapiens) (UniProt P08069); assay: Inhibition of IGF1R at 10 uM by HotSpot assay
[23] = molecular target: Mitogen-activated protein kinase 1 (Homo sapiens) (UniProt P28482); assay: Inhibition of MAPK1 at 10 uM by HotSpot assay
[24] = molecular target: Inhibitor of nuclear factor kappa-B kinase subunit epsilon (Homo sapiens) (UniProt Q14164); assay: Inhibition of IKKepsilon at 10 uM by HotSpot assay
[25] = molecular target: Fibroblast growth factor receptor 1 (Homo sapiens) (UniProt P11362); assay: Inhibition of FGFR1 at 10 uM by HotSpot assay
[26] = molecular target: Serine/threonine-protein kinase Chk1 (Homo sapiens) (UniProt O14757); assay: Inhibition of CHK1 at 10 uM by HotSpot assay
[27] = molecular target: Angiopoietin-1 receptor (Homo sapiens) (UniProt Q02763); assay: Inhibition of TIE2 at 10 uM by HotSpot assay
[28] = molecular target: Serine/threonine-protein kinase pim-1 (Homo sapiens) (UniProt P11309); assay: Inhibition of PIM1 at 10 uM by HotSpot assay
[29] = molecular target: Serine/threonine-protein kinase mTOR (Homo sapiens) (UniProt P42345); assay: Inhibition of mTOR at 10 uM by HotSpot assay
[30] = molecular target: Ephrin type-A receptor 1 (Homo sapiens) (UniProt P21709); assay: Inhibition of EPHA1 at 10 uM by HotSpot assay
[31] = molecular target: High affinity nerve growth factor receptor (Homo sapiens) (UniProt P04629); assay: Inhibition of NTRK1 at 10 uM by HotSpot assay
[32] = molecular target: Tyrosine-protein kinase Lck (Homo sapiens) (UniProt P06239); assay: Inhibition of LCK at 10 uM by HotSpot assay
[33] = molecular target: Ribosomal protein S6 kinase beta-1 (Homo sapiens) (UniProt P23443); assay: Inhibition of p70S6K1 at 10 uM by HotSpot assay
[34] = read-out: LC50 (the source's name)

Chain of Inhibitor of nuclear factor kappa-B kinase subunit epsilon (Homo sapiens) (Q14164 whole entry): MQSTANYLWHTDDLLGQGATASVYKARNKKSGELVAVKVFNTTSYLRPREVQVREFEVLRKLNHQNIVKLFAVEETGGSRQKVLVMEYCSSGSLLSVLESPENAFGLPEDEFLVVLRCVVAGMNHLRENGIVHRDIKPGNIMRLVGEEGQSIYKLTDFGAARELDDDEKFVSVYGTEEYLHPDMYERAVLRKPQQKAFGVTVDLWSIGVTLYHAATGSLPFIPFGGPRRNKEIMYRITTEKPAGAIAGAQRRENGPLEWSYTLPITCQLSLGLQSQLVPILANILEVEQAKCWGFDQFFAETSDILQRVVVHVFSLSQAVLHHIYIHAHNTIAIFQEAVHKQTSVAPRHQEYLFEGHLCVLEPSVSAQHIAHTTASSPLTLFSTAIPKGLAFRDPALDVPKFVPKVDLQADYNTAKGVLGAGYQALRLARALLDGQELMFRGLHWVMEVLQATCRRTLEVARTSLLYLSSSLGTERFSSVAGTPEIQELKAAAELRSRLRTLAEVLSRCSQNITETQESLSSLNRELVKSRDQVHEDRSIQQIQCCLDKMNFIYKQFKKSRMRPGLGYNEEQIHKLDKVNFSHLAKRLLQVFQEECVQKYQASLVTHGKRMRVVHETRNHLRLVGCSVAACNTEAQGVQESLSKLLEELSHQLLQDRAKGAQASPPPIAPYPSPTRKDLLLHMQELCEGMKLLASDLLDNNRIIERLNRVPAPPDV
Chain of Fibroblast growth factor receptor 1 (Homo sapiens) (P11362 22-822 limits assumed): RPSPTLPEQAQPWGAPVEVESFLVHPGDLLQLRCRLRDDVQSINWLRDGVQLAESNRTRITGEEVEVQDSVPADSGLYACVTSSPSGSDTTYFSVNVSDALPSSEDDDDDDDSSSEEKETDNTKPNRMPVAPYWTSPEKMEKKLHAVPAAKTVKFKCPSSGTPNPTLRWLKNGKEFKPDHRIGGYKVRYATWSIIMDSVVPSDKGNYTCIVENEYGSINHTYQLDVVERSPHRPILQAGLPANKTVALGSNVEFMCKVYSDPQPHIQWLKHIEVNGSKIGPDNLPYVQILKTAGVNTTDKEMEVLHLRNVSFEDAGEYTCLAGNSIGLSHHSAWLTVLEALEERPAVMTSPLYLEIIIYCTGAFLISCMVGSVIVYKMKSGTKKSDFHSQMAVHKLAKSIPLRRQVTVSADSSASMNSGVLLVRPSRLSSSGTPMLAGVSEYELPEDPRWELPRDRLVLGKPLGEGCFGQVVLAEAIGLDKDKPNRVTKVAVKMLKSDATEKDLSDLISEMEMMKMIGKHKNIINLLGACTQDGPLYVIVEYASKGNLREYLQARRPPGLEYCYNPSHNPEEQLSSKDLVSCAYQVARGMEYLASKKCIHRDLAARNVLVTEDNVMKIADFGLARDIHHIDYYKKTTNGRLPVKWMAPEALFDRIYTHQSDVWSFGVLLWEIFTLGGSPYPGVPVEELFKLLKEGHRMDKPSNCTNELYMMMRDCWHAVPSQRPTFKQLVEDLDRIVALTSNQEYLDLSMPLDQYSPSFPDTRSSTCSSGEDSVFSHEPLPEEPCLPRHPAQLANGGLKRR
Chain of Serine/threonine-protein kinase pim-1 (Homo sapiens) (P11309 whole entry, looked up): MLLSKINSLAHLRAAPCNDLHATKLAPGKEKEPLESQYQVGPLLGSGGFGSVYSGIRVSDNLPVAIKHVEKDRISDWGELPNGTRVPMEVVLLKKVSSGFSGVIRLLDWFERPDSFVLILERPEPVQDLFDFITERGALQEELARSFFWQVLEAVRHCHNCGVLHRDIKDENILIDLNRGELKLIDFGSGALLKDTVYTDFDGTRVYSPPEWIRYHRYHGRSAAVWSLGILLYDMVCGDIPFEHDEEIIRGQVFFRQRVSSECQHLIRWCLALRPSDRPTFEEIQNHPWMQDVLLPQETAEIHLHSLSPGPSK
Chain of Tyrosine-protein kinase Lck (Homo sapiens) (P06239 2-509 limits assumed): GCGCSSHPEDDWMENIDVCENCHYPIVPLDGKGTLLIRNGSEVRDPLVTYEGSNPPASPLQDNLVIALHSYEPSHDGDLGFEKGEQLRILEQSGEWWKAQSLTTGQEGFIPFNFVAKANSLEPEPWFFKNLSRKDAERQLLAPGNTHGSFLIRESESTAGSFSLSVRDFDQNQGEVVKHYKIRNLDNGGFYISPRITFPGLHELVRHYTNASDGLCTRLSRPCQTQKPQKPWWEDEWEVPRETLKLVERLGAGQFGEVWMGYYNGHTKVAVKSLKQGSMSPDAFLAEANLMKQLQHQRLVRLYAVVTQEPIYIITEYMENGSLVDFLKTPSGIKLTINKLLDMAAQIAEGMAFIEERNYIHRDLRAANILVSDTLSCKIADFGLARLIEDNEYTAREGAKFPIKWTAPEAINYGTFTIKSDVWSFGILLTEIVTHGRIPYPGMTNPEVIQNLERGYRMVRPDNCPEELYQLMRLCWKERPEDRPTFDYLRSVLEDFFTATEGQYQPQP
Chain of Insulin-like growth factor 1 receptor (Homo sapiens) (P08069 31-736 limits assumed): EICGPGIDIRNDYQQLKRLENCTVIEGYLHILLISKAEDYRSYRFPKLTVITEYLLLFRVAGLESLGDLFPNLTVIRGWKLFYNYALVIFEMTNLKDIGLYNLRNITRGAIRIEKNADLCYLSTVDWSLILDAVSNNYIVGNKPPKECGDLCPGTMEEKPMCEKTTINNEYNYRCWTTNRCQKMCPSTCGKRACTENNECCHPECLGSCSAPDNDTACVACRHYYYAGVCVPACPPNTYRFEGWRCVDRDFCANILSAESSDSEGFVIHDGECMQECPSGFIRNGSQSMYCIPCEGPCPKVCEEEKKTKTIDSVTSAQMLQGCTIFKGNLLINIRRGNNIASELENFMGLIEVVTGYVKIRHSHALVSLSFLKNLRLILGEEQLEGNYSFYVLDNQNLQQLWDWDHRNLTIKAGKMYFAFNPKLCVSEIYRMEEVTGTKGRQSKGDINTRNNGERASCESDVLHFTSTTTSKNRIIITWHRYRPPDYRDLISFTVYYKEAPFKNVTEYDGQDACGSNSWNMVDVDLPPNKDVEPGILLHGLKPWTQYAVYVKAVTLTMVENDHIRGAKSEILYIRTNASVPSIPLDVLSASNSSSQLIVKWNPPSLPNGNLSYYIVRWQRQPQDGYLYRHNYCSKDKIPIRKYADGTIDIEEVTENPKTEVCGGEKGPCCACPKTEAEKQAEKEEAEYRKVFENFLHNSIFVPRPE
Chain of Insulin-like growth factor 1 receptor (Homo sapiens) (P08069 741-1367 limits assumed): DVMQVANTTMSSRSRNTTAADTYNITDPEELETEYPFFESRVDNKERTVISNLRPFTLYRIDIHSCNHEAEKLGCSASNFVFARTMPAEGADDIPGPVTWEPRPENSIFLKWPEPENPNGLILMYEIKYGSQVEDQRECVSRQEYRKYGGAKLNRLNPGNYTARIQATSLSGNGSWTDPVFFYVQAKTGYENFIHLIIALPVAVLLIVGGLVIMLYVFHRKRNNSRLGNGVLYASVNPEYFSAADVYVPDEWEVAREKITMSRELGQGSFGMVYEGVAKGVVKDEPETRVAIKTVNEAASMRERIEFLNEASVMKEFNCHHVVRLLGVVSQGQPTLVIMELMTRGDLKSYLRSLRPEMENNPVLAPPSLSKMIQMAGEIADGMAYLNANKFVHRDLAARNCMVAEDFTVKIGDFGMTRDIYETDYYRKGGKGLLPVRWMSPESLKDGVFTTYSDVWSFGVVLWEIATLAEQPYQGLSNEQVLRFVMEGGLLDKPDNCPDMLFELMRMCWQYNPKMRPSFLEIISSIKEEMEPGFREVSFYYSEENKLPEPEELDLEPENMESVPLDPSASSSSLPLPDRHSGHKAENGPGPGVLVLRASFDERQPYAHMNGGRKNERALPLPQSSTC
Chain of Tyrosine-protein kinase Lyn (Homo sapiens) (P07948 2-512 limits assumed): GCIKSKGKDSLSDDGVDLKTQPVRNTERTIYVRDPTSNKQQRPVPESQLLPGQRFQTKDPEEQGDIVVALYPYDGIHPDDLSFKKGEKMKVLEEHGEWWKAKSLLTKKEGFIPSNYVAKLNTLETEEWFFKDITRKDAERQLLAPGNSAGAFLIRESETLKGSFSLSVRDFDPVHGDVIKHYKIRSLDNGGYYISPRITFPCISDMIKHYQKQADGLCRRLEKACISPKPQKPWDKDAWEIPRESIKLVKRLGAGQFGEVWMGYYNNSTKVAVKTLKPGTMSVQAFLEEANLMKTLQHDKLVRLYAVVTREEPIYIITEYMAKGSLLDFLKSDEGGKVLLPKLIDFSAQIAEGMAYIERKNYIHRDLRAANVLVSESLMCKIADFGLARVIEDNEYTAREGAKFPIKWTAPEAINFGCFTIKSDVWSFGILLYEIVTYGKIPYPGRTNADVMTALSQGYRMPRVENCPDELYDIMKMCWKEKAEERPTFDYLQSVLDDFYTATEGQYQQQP
Chain of Serine/threonine-protein kinase Chk1 (Homo sapiens) (O14757 whole entry): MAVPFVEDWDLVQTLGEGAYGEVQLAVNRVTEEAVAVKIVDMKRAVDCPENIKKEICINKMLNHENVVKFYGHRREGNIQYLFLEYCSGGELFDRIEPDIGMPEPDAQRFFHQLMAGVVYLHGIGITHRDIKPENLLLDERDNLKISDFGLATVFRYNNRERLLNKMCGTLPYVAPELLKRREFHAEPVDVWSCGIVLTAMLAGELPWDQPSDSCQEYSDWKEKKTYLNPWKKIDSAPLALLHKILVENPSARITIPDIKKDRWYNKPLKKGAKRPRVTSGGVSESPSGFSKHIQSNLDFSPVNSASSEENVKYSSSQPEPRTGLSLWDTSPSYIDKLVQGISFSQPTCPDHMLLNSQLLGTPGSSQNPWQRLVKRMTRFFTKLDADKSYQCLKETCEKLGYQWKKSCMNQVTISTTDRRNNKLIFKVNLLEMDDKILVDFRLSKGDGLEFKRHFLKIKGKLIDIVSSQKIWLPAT
Chain of Mitogen-activated protein kinase 1 (Homo sapiens) (P28482 whole entry): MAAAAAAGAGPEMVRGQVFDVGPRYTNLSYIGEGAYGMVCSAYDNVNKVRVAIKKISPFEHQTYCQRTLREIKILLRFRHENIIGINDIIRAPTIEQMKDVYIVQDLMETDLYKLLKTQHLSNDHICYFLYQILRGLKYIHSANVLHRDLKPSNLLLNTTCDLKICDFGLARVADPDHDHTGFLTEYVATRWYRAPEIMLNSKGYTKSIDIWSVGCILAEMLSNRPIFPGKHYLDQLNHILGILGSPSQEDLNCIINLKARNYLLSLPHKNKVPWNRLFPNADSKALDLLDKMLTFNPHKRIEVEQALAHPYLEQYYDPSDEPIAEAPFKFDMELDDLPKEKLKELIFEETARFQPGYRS

## CC(=O)c1ccccc1-c1ccc(-c2ccnc(NC(=O)Nc3cc(N4CCOCC4)cc(C(F)(F)F)c3)n2)cn1
PC-3 [1]
  growth at 10 µM: 91%
CCRF-CEM [2]
  growth at 0.001 µM: 98%
SK-MEL-28 [3]
  growth at 10 µM: 93%
NCI-H23
  growth at 0.1 µM: 83%
CCRF-CEM [4]
  GI50: > 100 µM
  TGI: > 100 µM
CCRF-CEM [4]; [34]
  CC50: > 100 µM
HCC 2998
  growth at 0.001 µM: 110%
A549
  growth at 0.001 µM: 94%
RXF 393 [5]
  growth at 1 µM: -52%
CCRF-CEM [6]
  growth at 0.1 µM: 87%
PC-3 [7]
  growth at 0.001 µM: 101%
CCRF-CEM [8]
  growth at 0.01 µM: 102%
RXF 393 [9]
  growth at 10 µM: -16%
[10]
  growth at 0.1 µM: 79%
CCRF-CEM [11]
  growth at 1 µM: 93%
SK-MEL-28 [12]
  growth at 0.1 µM: 92%
SR [13]
  growth at 0.1 µM: 74%
HOP-62
  growth at 0.001 µM: 103%
NCI-H226 [14]
  growth at 0.1 µM: 96%
SR [15]
  GI50: > 100 µM
  TGI: > 100 µM
SR [15]; [34]
  CC50: > 100 µM
RXF 393 [16]
  growth at 0.1 µM: 82%
HOP-92 [17]
  growth at 10 µM: 20%
NCI-H226 [18]
  growth at 10 µM: 71%
HOP-92 [19]
  growth at 0.01 µM: 102%
HOP-92 [20]
  growth at 0.1 µM: 91%

## CC(=O)Nc1cccc(-c2ccc(-c3ccnc(NC(=O)Nc4cc(C(F)(F)F)cc(C(F)(F)F)c4)n3)cn2)c1.Cl
[21]
  inhibition: < 50%
[22]
  inhibition: < 50%
[23]
  inhibition: < 50%
[24]
  inhibition: < 50%
[25]
  inhibition: < 50%
[26]
  inhibition: < 50%
[27]
  inhibition: < 50%
[28]
  inhibition: 60%
[29]
  inhibition: < 50%
[30]
  inhibition: < 50%
[31]
  inhibition: < 50%
[32]
  inhibition: 70%
[33]
  inhibition: < 50%
